ChEMBL document CHEMBL5712886, “Discovery and Characterization of GSK2801, a Selective Chemical Probe for the Bromodomains BAZ2A and BAZ2B” (J Med Chem, 2016)
Active and inactive are the calls of the source. No cut-off for these calls is given here.

How the values were obtained:
[1] = molecular target: Transcription initiation factor TFIID subunit 1-like (Homo sapiens) (UniProt Q8IZX4); test: Binding affinity to biotinylated TAF1L bromodomain-2 (unknown origin) expressed in Escherichia coli at 0.2 to 1 uM by Biolayer Interferometric analysis; details: dose 0.2-1 µM
Method in brief: (§1)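 Bromodomains carrying a BirA biotin ligase targeting sequence, coexpressed with BirA in bacteria to give homogeneous in vivo biotin labelling, checked by mass spectrometry. Biotinylated proteins probed by biolayer interferometry with compound at two concentrations, 0.2 and 1.0 μM.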

[2] = molecular target: Bromodomain testis-specific protein (Homo sapiens) (UniProt Q58F21); test: Binding affinity to biotinylated BRDT bromodomain-2 (unknown origin) expressed in Escherichia coli at 0.2 to 1 uM by Biolayer Interferometric analysis; details: dose 0.2-1 µM; method in brief: as §1
[3] = molecular target: Bromodomain adjacent to zinc finger domain protein 2A (Homo sapiens) (UniProt Q9UIF9); test: Binding affinity to BAZ2A in human HuT78 cell extract up to 50 uM using GSK2801 affinity matrix by chemoproteomic competition binding assay; type: cell-free
[4] = molecular target: PH-interacting protein (Homo sapiens) (UniProt Q8WWQ0); test: Binding affinity to biotinylated PHIP (unknown origin) expressed in Escherichia coli at 0.2 to 1 uM by Biolayer Interferometric analysis; details: dose 0.2-1 µM; method in brief: as §1
[5] = molecular target: Protein polybromo-1 (Homo sapiens) (UniProt Q86U86); test: Binding affinity to biotinylated PB1 bromodomain-6 (unknown origin) expressed in Escherichia coli at 0.2 to 1 uM by Biolayer Interferometric analysis; details: dose 0.2-1 µM; method in brief: as §1
Sequence of Protein polybromo-1 (Homo sapiens) (Q86U86 whole entry): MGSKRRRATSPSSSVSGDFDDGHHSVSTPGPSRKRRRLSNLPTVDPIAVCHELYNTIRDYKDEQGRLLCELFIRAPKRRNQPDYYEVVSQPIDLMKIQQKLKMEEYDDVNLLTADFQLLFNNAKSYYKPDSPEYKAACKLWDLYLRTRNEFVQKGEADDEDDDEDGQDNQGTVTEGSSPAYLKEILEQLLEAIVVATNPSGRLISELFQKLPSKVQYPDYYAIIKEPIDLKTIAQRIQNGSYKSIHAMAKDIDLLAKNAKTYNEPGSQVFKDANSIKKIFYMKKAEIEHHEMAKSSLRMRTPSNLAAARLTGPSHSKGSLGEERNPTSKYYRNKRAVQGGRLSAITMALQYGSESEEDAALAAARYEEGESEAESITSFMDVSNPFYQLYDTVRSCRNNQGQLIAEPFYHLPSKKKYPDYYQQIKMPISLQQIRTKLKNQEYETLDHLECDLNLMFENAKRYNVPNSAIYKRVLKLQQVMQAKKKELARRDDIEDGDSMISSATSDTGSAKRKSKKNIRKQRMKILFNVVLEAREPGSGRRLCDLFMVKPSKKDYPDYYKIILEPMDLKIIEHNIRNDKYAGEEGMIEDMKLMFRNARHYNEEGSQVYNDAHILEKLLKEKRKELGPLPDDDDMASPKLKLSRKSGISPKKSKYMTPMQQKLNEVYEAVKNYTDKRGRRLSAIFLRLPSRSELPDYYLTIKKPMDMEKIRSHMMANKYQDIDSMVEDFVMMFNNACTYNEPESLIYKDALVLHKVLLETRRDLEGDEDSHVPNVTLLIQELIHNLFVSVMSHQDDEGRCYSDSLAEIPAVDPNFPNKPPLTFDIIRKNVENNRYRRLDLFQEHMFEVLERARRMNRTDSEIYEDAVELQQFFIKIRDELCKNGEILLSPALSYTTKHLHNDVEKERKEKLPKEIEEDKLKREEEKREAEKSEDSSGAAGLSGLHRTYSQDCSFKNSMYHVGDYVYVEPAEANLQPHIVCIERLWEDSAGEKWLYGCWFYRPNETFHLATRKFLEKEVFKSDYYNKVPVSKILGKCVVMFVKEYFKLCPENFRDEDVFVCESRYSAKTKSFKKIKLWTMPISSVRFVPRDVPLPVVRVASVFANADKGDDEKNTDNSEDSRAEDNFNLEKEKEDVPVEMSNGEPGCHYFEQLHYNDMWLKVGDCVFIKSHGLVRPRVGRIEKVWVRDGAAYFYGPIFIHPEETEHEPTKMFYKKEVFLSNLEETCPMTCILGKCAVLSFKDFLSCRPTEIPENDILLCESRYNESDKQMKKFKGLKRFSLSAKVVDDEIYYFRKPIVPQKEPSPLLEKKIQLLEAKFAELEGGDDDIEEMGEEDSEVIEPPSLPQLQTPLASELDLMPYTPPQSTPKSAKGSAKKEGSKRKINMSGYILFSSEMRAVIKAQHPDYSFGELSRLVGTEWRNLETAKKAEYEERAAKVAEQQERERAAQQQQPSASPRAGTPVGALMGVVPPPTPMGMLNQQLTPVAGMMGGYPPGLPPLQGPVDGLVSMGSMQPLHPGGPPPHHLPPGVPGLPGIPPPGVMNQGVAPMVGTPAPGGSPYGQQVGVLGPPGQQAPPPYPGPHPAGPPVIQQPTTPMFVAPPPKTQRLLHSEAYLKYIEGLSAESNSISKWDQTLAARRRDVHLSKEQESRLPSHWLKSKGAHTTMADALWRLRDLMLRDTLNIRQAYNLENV

[6] = molecular target: SWI/SNF-related matrix-associated actin-dependent regulator of chromatin subfamily A member 2 (Homo sapiens, UniProt P51531); test: Binding affinity to biotinylated SMARCA2 (unknown origin) expressed in Escherichia coli at 0.2 to 1 uM by Biolayer Interferometric analysis; details: dose 0.2-1 µM; method in brief: as §1
[7] = molecular target: Bromodomain adjacent to zinc finger domain protein 2B (Homo sapiens) (UniProt Q9UIF8); test: Binding affinity to BAZ2B in human HuT78 cell extract up to 50 uM using GSK2801 affinity matrix by chemoproteomic competition binding assay; type: cell-free
Sequence of Bromodomain adjacent to zinc finger domain protein 2B (Homo sapiens) (Q9UIF8 whole entry, the tested form may be a part): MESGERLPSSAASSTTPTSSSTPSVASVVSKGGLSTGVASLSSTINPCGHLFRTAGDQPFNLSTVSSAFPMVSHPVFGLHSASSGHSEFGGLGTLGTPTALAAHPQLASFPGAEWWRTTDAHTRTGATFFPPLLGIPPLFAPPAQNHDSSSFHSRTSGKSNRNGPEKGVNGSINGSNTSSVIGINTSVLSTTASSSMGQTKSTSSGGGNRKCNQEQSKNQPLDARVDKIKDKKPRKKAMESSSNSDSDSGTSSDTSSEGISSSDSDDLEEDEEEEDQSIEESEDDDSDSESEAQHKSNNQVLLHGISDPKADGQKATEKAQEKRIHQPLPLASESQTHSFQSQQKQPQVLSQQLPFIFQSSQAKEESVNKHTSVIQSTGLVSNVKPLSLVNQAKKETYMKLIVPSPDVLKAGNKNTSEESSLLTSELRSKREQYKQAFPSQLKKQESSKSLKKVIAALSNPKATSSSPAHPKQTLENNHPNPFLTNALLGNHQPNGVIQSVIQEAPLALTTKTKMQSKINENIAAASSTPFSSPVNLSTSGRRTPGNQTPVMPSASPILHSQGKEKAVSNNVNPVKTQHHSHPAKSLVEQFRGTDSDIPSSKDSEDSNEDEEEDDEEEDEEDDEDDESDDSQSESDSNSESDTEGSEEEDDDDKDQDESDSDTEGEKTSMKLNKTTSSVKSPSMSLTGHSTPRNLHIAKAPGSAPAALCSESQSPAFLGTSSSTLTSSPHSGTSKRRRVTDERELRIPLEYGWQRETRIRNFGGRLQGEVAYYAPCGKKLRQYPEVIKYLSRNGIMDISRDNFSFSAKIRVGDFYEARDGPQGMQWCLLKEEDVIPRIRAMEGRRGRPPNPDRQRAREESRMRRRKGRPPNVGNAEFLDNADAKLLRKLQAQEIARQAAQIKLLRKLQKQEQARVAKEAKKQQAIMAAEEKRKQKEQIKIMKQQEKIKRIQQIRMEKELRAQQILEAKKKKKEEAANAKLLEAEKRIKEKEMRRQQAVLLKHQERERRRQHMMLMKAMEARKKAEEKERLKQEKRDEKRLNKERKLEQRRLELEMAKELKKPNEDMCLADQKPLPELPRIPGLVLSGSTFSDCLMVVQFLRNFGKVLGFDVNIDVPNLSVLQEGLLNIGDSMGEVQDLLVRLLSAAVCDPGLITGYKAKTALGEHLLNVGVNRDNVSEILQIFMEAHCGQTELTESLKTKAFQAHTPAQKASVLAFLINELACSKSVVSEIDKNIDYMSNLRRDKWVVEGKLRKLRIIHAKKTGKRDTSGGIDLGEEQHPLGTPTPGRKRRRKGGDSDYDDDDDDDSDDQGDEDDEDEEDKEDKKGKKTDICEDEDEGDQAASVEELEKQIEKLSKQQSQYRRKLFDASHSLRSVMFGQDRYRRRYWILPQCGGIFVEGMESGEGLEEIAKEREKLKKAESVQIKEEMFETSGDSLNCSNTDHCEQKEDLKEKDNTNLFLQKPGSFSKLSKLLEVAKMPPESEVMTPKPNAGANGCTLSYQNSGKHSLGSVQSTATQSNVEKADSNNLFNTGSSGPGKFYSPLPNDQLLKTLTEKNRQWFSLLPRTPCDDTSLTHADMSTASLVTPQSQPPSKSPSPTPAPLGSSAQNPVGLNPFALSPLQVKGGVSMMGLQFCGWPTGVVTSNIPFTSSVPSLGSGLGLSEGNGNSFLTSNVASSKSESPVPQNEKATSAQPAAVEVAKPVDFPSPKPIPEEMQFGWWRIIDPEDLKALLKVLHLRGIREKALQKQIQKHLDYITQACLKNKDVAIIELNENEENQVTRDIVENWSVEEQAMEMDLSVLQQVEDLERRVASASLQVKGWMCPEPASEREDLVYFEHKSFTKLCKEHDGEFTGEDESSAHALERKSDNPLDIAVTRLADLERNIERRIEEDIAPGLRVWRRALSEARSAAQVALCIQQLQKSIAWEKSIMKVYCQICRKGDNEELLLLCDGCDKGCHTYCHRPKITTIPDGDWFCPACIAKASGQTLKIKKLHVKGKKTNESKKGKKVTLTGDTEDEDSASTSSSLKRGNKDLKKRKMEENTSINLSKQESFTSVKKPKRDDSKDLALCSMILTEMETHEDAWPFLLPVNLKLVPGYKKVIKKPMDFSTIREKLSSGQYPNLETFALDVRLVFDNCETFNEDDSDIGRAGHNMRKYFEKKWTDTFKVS

[8] = molecular target: Histone acetyltransferase KAT2B (Homo sapiens) (UniProt Q92831); test: Binding affinity to biotinylated PCAF (unknown origin) expressed in Escherichia coli at 0.2 to 1 uM by Biolayer Interferometric analysis; details: dose 0.2-1 µM; method in brief: as §1
[9] = molecular target: Bromodomain-containing protein 2 (Homo sapiens) (UniProt P25440); test: Binding affinity to biotinylated BRD2 bromodomain-2 (unknown origin) expressed in Escherichia coli at 0.2 to 1 uM by Biolayer Interferometric analysis; details: dose 0.2-1 µM; method in brief: as §1
Sequence of Bromodomain-containing protein 2 (Homo sapiens) (P25440 whole entry, looked up): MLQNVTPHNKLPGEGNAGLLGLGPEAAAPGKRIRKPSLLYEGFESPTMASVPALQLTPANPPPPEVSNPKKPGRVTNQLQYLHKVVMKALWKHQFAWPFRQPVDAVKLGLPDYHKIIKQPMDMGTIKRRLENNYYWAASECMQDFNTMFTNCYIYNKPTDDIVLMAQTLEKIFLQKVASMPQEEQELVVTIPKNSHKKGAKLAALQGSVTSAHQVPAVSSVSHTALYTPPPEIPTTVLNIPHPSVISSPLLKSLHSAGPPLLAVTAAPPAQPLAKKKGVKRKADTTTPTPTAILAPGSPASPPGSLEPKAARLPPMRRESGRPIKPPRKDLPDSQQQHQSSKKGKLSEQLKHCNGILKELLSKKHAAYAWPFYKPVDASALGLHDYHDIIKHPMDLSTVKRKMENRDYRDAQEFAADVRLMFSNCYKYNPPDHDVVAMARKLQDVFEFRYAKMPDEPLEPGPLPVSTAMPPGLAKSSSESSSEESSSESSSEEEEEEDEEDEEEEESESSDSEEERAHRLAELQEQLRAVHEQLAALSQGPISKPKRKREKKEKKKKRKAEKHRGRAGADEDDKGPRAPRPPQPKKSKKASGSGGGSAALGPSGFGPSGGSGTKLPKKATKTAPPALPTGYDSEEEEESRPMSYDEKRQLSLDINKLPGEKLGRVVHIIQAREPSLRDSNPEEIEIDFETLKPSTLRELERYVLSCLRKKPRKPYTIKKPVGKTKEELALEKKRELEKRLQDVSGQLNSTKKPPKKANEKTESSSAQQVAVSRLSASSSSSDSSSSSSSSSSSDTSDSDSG

[10] = molecular target: Bromodomain-containing protein 4 (Homo sapiens) (UniProt O60885); test: Binding affinity to biotinylated BRD4 bromodomain-2 (unknown origin) expressed in Escherichia coli at 0.2 to 1 uM by Biolayer Interferometric analysis; details: dose 0.2-1 µM; method in brief: as §1
[11] = molecular target: Bromodomain testis-specific protein (Homo sapiens) (UniProt Q58F21); test: Binding affinity to biotinylated BRDT bromodomain-1 (unknown origin) expressed in Escherichia coli at 0.2 to 1 uM by Biolayer Interferometric analysis; details: dose 0.2-1 µM; method in brief: as §1
[12] = molecular target: Bromodomain-containing protein 4 (Homo sapiens) (UniProt O60885); test: Binding affinity to biotinylated BRD4 bromodomain-1 (unknown origin) expressed in Escherichia coli at 0.2 to 1 uM by Biolayer Interferometric analysis; details: dose 0.2-1 µM; method in brief: as §1
[13] = molecular target: Histone-lysine N-methyltransferase ASH1L (Homo sapiens) (UniProt Q9NR48); test: Binding affinity to biotinylated ASH1L bromodomain (unknown origin) expressed in Escherichia coli at 0.2 to 1 uM by Biolayer Interferometric analysis; details: dose 0.2-1 µM; method in brief: as §1
[14] = molecular target: Nuclear body protein SP140 (Homo sapiens) (UniProt Q13342); test: Binding affinity to biotinylated SP140 (unknown origin) expressed in Escherichia coli at 0.2 to 1 uM by Biolayer Interferometric analysis; details: dose 0.2-1 µM; method in brief: as §1
[15] = molecular target: Tyrosine-protein kinase BAZ1B (Homo sapiens) (UniProt Q9UIG0); test: Binding affinity to biotinylated BAZ1B (unknown origin) expressed in Escherichia coli at 0.2 to 1 uM by Biolayer Interferometric analysis; details: dose 0.2-1 µM; method in brief: as §1
[16] = molecular target: Bromodomain-containing protein 2 (Homo sapiens) (UniProt P25440); test: Binding affinity to biotinylated BRD2 bromodomain-1 (unknown origin) expressed in Escherichia coli at 0.2 to 1 uM by Biolayer Interferometric analysis; details: dose 0.2-1 µM; method in brief: as §1
[17] = molecular target: Transcription intermediary factor 1-alpha (Homo sapiens) (UniProt O15164); test: Binding affinity to biotinylated TIF1 bromodomain-1 (unknown origin) expressed in Escherichia coli at 0.2 to 1 uM by Biolayer Interferometric analysis; details: dose 0.2-1 µM; method in brief: as §1
[18] = molecular target: CREB-binding protein (Homo sapiens) (UniProt Q92793); test: Binding affinity to biotinylated CREBBP (unknown origin) expressed in Escherichia coli at 0.2 to 1 uM by Biolayer Interferometric analysis; details: dose 0.2-1 µM; method in brief: as §1
[19] = molecular target: Chromatin remodeling regulator CECR2 (Homo sapiens) (UniProt Q9BXF3); test: Binding affinity to biotinylated CECR2 (unknown origin) expressed in Escherichia coli at 0.2 to 1 uM by Biolayer Interferometric analysis; details: dose 0.2-1 µM; method in brief: as §1
[20] = molecular target: Protein polybromo-1 (Homo sapiens) (UniProt Q86U86); test: Binding affinity to biotinylated PB1 bromodomain-5 (unknown origin) expressed in Escherichia coli at 0.2 to 1 uM by Biolayer Interferometric analysis; details: dose 0.2-1 µM; method in brief: as §1
[21] = molecular target: Protein polybromo-1 (Homo sapiens) (UniProt Q86U86); test: Binding affinity to biotinylated PB1 bromodomain-2 (unknown origin) expressed in Escherichia coli at 0.2 to 1 uM by Biolayer Interferometric analysis; details: dose 0.2-1 µM; method in brief: as §1

- Activity [1]: inactive
- Activity [2]: inactive
- Activity [3]: inactive
- Activity [4]: inactive
- Activity [5]: inactive
- Activity [6]: inactive
- Activity [7]: inactive
- Activity [8]: inactive
- Activity [9]: inactive
- Activity [10]: inactive
- Activity [11]: inactive
- Activity [12]: inactive
- Activity [13]: inactive
- Activity [14]: inactive
- Activity [15]: inactive
- Activity [16]: inactive
- Activity [17]: inactive
- Activity [18]: inactive
- Activity [19]: inactive
- Activity [20]: inactive
- Activity [21]: inactive
SMILES: CCCOc1ccn2c(C(C)=O)cc(-c3cccc(OC)c3)c2c1
